Hits are enriched below; roughly 2.2% of the tested compounds scored in any of these assays.
HCV NS3 hel inh = blocks Hepatitis C virus NS3 helicase unwinding. NS3 helicase DNA unwinding, Cy5 molecular beacon fluorescence. 290,000 tested, 0.56% active. AID 1800. inhibition, % at 10.9 µM;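 active = inhibition above the mean of all tested compounds plus 3 SD, set per campaign, cut at about 35% in these data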;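 also: 0% = DMSO wells and 100% = thioflavine S control wells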
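Assay system: hepatitis C virus NS3 helicase domain fragment enzyme. Also added: annealed dual-labelled DNA beacon duplex, ATP-started. Timing: 1 h reaction at 25 °C, ATP-initiated. Technique: Cy5 fluorescence at 0 and 60 min, beacon hairpin quenching. Evaluation: % inhibition of unwinding. Replication: one well per compound.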
FID counter = fluorescent intercalator displacement, NS3 helicase counter-screen | DNA fluorescent intercalator displacement, fluorescence | inhibition, % at 7.9 µM | 290,000 tested, 0.17% active | AID 1845; in the data active = inhibition above about 37%;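 also: 0% = vehicle and 100% = reference compound; higher means more ethidium bromide displaced from hairpin DNA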
GRK2 inh = inhibitors of human GRK2 displacing RNA aptamer; P25098; bead flow cytometry, FAM-aptamer displacement from GRK2; inhibition of aptamer binding, % at 10 µM; 330,000 tested, 0.59% active; AID 488847;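 active = inhibition of aptamer binding above 40%, roughly 3 SD of noise, on plates passing a quality check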;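 also: median bead fluorescence of bound FAM aptamer so fluorescent compounds give negative values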
HCV core dimer = blocks dimerization of HCV core protein | TR-FRET GST/Flag-core106 dimerization, 1536-well | inhibition, % at 5 µM | 300,000 tested, 0.33% active | AID 1899;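 active = inhibition above the mean of all tested compounds plus 3 SD, set per screening campaign, cut at about 45% in these data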
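Assay system: tagged HCV core106 pair (GST and Flag); medium: KF-containing HEPES buffer, pH 7.45, DTT, CHAPS, BSA; also added: Eu donor and XL665 acceptor anti-tag antibodies; dosing: 5 µM single dose; timing: compound-protein-antibody incubation 4 h at 22.5 °C; signal: TR-FRET 671 and 617 nm emission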
DAGLB inhibitor = diacylglycerol lipase beta (human) inhibition; HEK293T DAGLB membrane lysate, EnzChek fluorogenic substrate; inhibition, % at 5.17 µM; 340,000 tested, 0.059% active; in the data active = inhibition above about 34%;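 also: 0% = enzyme with vehicle and 100% = wells lacking enzyme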
Target sequence (Q8NCG7 whole entry, looked up): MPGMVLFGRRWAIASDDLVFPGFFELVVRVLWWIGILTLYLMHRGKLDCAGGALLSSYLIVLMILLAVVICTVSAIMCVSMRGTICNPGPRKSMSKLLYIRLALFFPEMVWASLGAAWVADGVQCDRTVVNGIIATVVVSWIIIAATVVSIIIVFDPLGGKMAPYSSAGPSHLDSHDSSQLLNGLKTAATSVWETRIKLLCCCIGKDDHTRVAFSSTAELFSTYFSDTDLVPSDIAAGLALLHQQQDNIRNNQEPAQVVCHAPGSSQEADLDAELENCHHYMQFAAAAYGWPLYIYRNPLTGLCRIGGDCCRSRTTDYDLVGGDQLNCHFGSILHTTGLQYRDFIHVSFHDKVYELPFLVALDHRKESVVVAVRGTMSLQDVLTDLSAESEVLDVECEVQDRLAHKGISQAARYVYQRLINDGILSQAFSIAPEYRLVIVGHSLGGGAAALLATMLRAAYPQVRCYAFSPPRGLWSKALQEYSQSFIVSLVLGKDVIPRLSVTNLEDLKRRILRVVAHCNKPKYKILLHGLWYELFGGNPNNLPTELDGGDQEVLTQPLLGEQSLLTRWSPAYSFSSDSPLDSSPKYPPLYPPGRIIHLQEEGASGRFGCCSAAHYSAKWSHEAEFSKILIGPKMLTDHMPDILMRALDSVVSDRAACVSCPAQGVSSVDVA
GPR7 antagonist = antagonists of human GPR7 (neuropeptides B/W receptor 1); GPR7-expressing cells, fluorescence antagonist assay; inhibition, % at 4.4 µM; 290,000 tested, 1.1% active; AID 1861; in the data active = inhibition above about 16%, passing the limit was not always enough;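 also: cells stimulated with the agonist NPW; 0% = agonist with vehicle and 100% = vehicle without agonist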
GRK2 CP1 = confirmation of human GRK2 inhibitors displacing RNA aptamer. shares compounds with GRK2 inh. bead-bound GRK2, FAM-aptamer displacement, flow cytometry. aptamer displacement, % at 10 µM. 2,000 tested, 4% active. AID 504451;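 active = aptamer displacement above 40%, near three times the noise of non-fluorescent compounds, on plates passing quality checks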;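 also: negative values mostly reflect intrinsic compound fluorescence rather than true enhancement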
Aptamer quench 1 = counter-screen for GRK2 aptamer inhibitors: fluorescent aptamer quenchers; shares compounds with GRK2 inh; Fluorescent RNA aptamer beads, quenching, flow cytometry; active compounds read high; fluorescence change (kMESF span), kMESF (concentration not given with the values); 110 tested, under 10 active; AID 504521;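 active = compounds whose bead fluorescence drops by more than 37 kMESF across the dose range, marking them as dye quenchers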
Aptamer quench SP = aptamer fluorescence quenching in GRK2 counter-screen; shares compounds with GRK2 inh; 2,000 tested, under 10 active; Carboxyfluorescein RNA aptamer on beads, flow cytometry quenching; active compounds read low; AID 504580; fluorescence response (% of DMSO), % at 10 µM;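 active = compounds that quench the bead-bound fluorescent RNA probe, cutting fluorescence to under half of the solvent control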;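 also: counterscreen run without GRK2 so only probe quenching by compound is measured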
GRK2 CP2 = confirmation of human GRK2 inhibitors binding RNA aptamer site; shares compounds with GRK2 inh; AID 504782; bead-bound GRK2, FAM-aptamer displacement, flow cytometry; inhibition of aptamer binding, % at 10 µM; 360 tested, under 10 active;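 active = inhibition of aptamer binding above 40%, about triple the noise seen with nonglowing compounds, on plates passing quality control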;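 also: negative values mostly come from compounds that fluoresce themselves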
FAM quench CP2 = quenches fluorescent RNA aptamer, GRK2 hit artifact | shares compounds with GRK2 inh | carboxyfluorescein RNA aptamer beads, flow cytometry quenching; active compounds read low | fluorescence response vs DMSO, % at 10 µM | 360 tested, under 10 active | AID 588494;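 active = response vs DMSO under 50%, meaning signal dropped by over half, treated as fluorescence quencher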;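 also: labelled aptamer on streptavidin beads without GRK2 as a quench counter-screen; 100% = bead fluorescence of DMSO wells and lower means quenching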
* hit, by the source's call; / = no result given.

SMILES	HCV NS3 hel inh	FID counter	GRK2 inh	HCV core dimer	DAGLB inhibitor	GPR7 antagonist	GRK2 CP1	Aptamer quench SP	others
Nc1cccn2c(-c3ccc(Cl)cc3)cnc12	30.4	-3.7	19.0	5.8	-0.6	-7.0	-1.1	98.9
CCN1/C(=C/c2ccc3cccc(C)c3[n+]2CC)Sc2ccccc21	-35.3	-8.2	91.0*	0.4	-19.3	33.9*	68.8*	143.8	Aptamer quench 1=-115
O=C(CCCSc1nc2ccccc2[nH]1)Nc1nnc(C2CC2)s1	5.2	-4.2	0.0	1.2	-0.3	2.4	/	/
Cc1sc2nc(CSC(C)C(=O)NC3(C#N)CCCCC3)[nH]c(=O)c2c1C (centres undefined)	/	/	/	/	0.4	/	/	/
CCOC(=O)N1CCN(C(=O)CCC(=O)N2CCOc3ccc(C)cc32)CC1	7.1	-24.5	93.0*	-3.7	2.6	-4.9	-2.4	98.5
CN(C(=O)c1ccccc1C(=O)OCC(=O)c1ccccc1)c1ccccc1	/	/	75.0*	/	2.4	/	-17.7	97.7
COC(=O)[C@@]12CCCCN1[C@H](c1ccc(-c3ccc(F)cc3)cc1)[C@@H]1C(=O)N(C)C(=O)[C@@H]12	/	/	2.0	-16.2	-1.8	/	/	/
CCCCn1c(N)c(N(CCOC)C(=O)CC2CCCCC2)c(=O)[nH]c1=O	/	/	/	/	-1.2	/	/	/
Cc1cc2ccccc2n1CCNC(=O)c1ccc(S(=O)(=O)N2CCCCC2)cc1	-1.8	-36.5	83.0*	-110.8	6.1	3.3	84.2*	71.6	Aptamer quench 1=7.5
CC(C)c1cc(C(=O)N2CCCC(CCC(=O)N3CCN(c4ccccn4)CC3)C2)no1 (centres undefined)	0.1	-38.0	0.0	3.4	1.1	-7.8	/	/
OC1(c2cccc(C(F)(F)F)c2)CCN(Cc2nnnn2Cc2ccccc2)CC1	-7.5	-13.4	93.0*	5.5	-1.1	1.5	0.8	94.0
O=C(CSc1cnc2ccccc2n1)NC1CCCC1	-15.2	-7.1	81.0*	-5.5	0.1	-0.7	-3.0	97.6
Cc1ccc(NC(=O)c2cc(-c3ccc(C)o3)nc3ccccc23)cc1	0.9	-12.7	0.0	44.4	-1.1	-2.3	/	/
COc1ccc(C(CNC(=O)c2cc3ccccc3o2)N2CCCCC2)cc1 (centres undefined)	-0.3	3.5	0.0	1.0	3.5	-3.2	/	/
OC(COc1ccc(Br)cc1)CN1CCC(Cc2ccccc2)CC1 (centres undefined)	-55.1	20.7	1.0	-0.3	-2.8	9.3	/	/
C=C(C)C(=O)Nc1cccc(C2=NOC3(C2)C[C@@H](C(N)=O)N(C(=O)/C=C/C=C/C)C3)c1 (some centres undefined)	/	/	92.0*	-121.2	1.8	/	82.5*	100.4	Aptamer quench 1=10.4
CCN(C(=O)C(C)N1C(=O)/C(=C/c2ccco2)SC1=S)C1CCS(=O)(=O)C1 (centres undefined)	22.0	-12.5	42.0*	9.2	2.1	20.5	1.1	101.5
O=C(Cc1ccon1)c1ccc(O)cc1O	6.2	-2.9	0.0	/	-0.5	-4.3	/	/
COc1ccc(N=Cc2nc(-c3ccccc3)oc2OC(C)=O)cc1	-0.4	3.3	73.0*	3.2	-1.9	0.7	1.0	96.8
CC[C@@H](NCCCn1cnc2c(SC)ncnc21)c1ccccc1	/	/	/	/	1.6	/	/	/
O=C(N/N=C/c1cccnc1)c1cccc(NC(=O)c2ccc(Cl)cc2)c1	-2.8	-11.8	39.0	5.2	0.8	4.1	-4.7	93.1
CC(=O)c1cccc(NC(=O)NCCc2c[nH]c3ccccc23)c1	9.9	-3.9	0.0	-3.9	-0.5	-3.0	/	/
Cc1ccc(NC2=NC(C(=O)Nc3ccc(C)c(C)c3)CC(=O)N2)cc1 (centres undefined)	-0.9	-8.3	0.0	2.5	0.6	-0.8	-2.5	102.3
Cc1cccc(-n2ncc3c(=O)[nH]c(SCC(=O)N4CC(=O)Nc5ccccc54)nc32)c1	/	/	5.0	/	1.7	/	/	/
O=C(Nc1ccc(S(=O)(=O)Nc2nccs2)cc1)c1ccc(F)cc1	4.7	-6.4	2.0	12.2	4.3	-6.9	/	/
SMILES	HCV NS3 hel inh	FID counter	GRK2 inh	HCV core dimer	DAGLB inhibitor	GPR7 antagonist	GRK2 CP1	Aptamer quench SP	others
O=C(CC1C[C@H](C(=O)N2CCCCC2)[C@@]2(CCc3ccccc3)c3[nH]c4ccccc4c3CCN2C1=O)NCCCn1ccnc1 (some centres undefined)	/	/	10.0	/	3.2	/	/	/
O=C(c1ccc(C#CC2(O)CCCCC2)cc1)N1CCN(Cc2ccccc2)CC1	-11.6	-22.7	3.0	1.9	4.0	24.7	/	/
Cc1ccccc1C(=O)N1CCN(c2ccc(NC(=O)c3ccc4c(c3)OCCO4)cc2)CC1	-4.8	-42.6	4.0	-3.0	2.8	24.4	/	/
O=C(COC(=O)Cc1ccc(F)cc1)NCc1ccco1	1.0	-1.9	52.0*	5.9	1.3	-9.6	21.8	92.6
C=C(C)C(=O)Nc1cccc(C2=NOC3(C2)C[C@@H](C(N)=O)N(C(=O)CC(c2ccccc2)c2ccccc2)C3)c1 (some centres undefined)	/	/	88.0*	-128.3	3.9	/	80.2*	97.5	Aptamer quench 1=1.5
CSc1nc2sc3c(c2c(=O)n1C)CCC3	-5.4	-13.1	1.0	-0.8	-2.7	-10.6	/	/	GRK2 CP2=-68.8;FAM quench CP2=98.0
Cc1ccccc1-c1nn(-c2ccc(F)cc2F)cc1CNCCN(C)C	-59.4	21.9	0.0	-4.7	-3.8	-8.2	/	/
COC(=O)c1ccc(C(=O)OC)c(NC(=O)C2CC(=O)N(C3CCCC3)C2)c1 (centres undefined)	/	/	/	/	0.9	/	/	/
COc1ccc(Nc2ncnc3c2c(C)c(C)n3CCO)cc1	4.0	-21.9	0.0	-14.4	1.0	0.4	/	/
CN(C)CCCN1C(=O)c2cccc3c(Br)ccc(c23)C1=O	14.1	13.5	0.0	-5.5	0.7	1.6	/	/
